This is an account of results in article PMC4589464 (Hepatology (Baltimore, Md.), 2015).

Like-named read-outs stand apart in the source and are kept apart here.

The CC50 is the concentration at which the toxic effect on the cells reaches its halfway point.

A short description of series [1]: Cytotoxicity in MT-4 cells. The note with it: human. It is filed as cell-based.
Series [2] is described as follows: in vitro. It counts as cell-based. The note with it: human.
Series [3] relates to HBVETV-R^L180M/S202G/M204V. Description: Southern blot assay, Huh-7 cells transfected with ETV-resistant HBV plasmid. It is filed as cell-based. The settings on record: Hepatitis B virus, Huh-7, read-out: IC50 against HBVETV-R^L180M/S202G/M204V. Summed up: (§1)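 Huh-7 cells were transfected with the HBV variant-containing plasmid and cultured with a range of test compound concentrations. Core-associated HBV DNA was extracted and detected by Southern blot hybridization. IC50 was calculated from the change in signal density, generally averaged over two experiments. The fold change was taken relative to the IC50 against wild-type HBV plasmid.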

For series [4], the system named is HBVADV-R^A181T/N236T. Kind of series: Southern blot assay, Huh-7 cells transfected with ADV-resistant HBV plasmid. It is filed as cell-based. The note with it: Hepatitis B virus, Huh-7, read-out: IC50 against HBVADV-R^A181T/N236T. The essentials: as §1
The subject of series [5] is HIV-1NL4-3.
Series [6] deals with HBV.
Series [7] relates to HBV^WT. The settings on record: read-out: IC50 against HBV^WT; Southern blotting assay; cited from earlier work.
For series [8], the system named is HBV. Description: microbe, parasite or virus in culture. The note with it: Hepatitis B virus, HepG2 2.2.15, 288 h, read-out: IC50 against Anti-HBV.
Series [9] has as its system HIV-1NL4-3. Description: microbe, parasite or virus in culture. The note with it: Human immunodeficiency virus 1, MT4, read-out: IC50 against Anti-HIV-1.

Turning to `CC(C)(C)C(=O)OCOP(=O)(COCCn1cnc2c(N)ncnc21)OCOC(=O)C(C)(C)C` [ADV, adefovir dipivoxil], the CC50 in [1] is 5.1 ± 1 µM; in [2], above 100 µM. Further, the IC50 was 36.4 ± 23.5 µM in series [3], 39.5 ± 13.3 µM in series [4], 7.7 µM in series [7] and 0.2 ± 0.08 µM in [8]. In [5] (MT-4 cells), the “S.I. with Anti-HIV-1 (CC50/IC50)” value was 21. In addition, the “S.I. with Anti-HBV (CC50/IC50)” value in series [6] (HepG2 2.2.15 cells) is recorded as above 500.

For the compound `Nc1nc(=O)n([C@@H]2CS[C@H](CO)O2)cc1F` [FTC, emtricitabine], the CC50 in [1] and in series [2] was above 100 µM in each case. Further, in [5], the “S.I. with Anti-HIV-1 (CC50/IC50)” value is above 430. In addition, the “S.I. with Anti-HBV (CC50/IC50)” value in [6] is listed as > 5,000. Besides, the results for the IC50 in [9] and in series [8] were 0.23 ± 0.1 µM and 0.02 ± 0.01 µM, respectively.
